Measured values as given in ChEMBL document CHEMBL3808325, “Discovery and Optimization of Macrocyclic Quinoxaline-pyrrolo-dihydropiperidinones as Potent Pim-1/2 Kinase Inhibitors” (ACS Med Chem Lett, 2016).
Converted amounts (≈) assume the structure as drawn.

Tests used:
[1] = target: Myosin light chain kinase family member 4 (Homo sapiens) (UniProt Q86YV6); experiment: Inhibition of human MYLK4 assessed as remaining enzyme activity at 1 uM by KINOMEscan assay
Method in brief: (§1)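 scanMAX KINOMEscan panel of 392 nonmutant kinases, compound tested at 1 μM. Result expressed as percent of control (POC). S(10) and S(1) scores are the fraction of kinases with POC below 10% and below 1%.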

[2] = Volume of distribution at steady state in Sprague-Dawley rat at 2 mg/kg, iv; assay type: ADME, organism-based; settings: in vivo, read-out: Vdss
Method in brief: (§2)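 Pharmacokinetics in male Sprague–Dawley rats. Clearance also expressed as a percentage of liver blood flow. Oral bioavailability determined.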

[3] = Oral bioavailability in Sprague-Dawley rat at 5 mg/kg; assay type: ADME, organism-based; settings: in vivo; method in brief: as §2
[4] = target: Casein kinase II subunit alpha (Homo sapiens) (UniProt P68400); experiment: Inhibition of full-length human CSNK2A2 expressed in mammalian system assessed as remaining enzyme activity at 1 uM by KINOMEscan assay; method in brief: as §1
Casein kinase II subunit alpha (Homo sapiens), sequence (P68400 whole entry, looked up): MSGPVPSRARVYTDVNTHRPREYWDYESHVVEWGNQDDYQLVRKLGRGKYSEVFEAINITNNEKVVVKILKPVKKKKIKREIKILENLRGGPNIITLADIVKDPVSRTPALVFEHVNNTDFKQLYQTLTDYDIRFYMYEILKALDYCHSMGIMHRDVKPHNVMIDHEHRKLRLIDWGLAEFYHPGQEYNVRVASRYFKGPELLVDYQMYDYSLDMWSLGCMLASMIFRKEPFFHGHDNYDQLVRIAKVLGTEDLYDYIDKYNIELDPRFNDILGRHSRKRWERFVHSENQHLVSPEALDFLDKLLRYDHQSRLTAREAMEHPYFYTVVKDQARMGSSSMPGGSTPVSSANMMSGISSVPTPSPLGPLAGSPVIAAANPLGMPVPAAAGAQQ

Mus musculus [5] = experiment: Toxicity in human KMS-12-BM cells xenografted SCID-beige mouse assessed as effect on body weight at 10 to 100 mg/kg, po qd; assay type: organism-based; settings: in vivo
Method in brief: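 Tolerability followed in KMS-12-BM xenograft mice given oral doses once daily at 10, 25, 50 or 100 mg/kg over a 16-day efficacy study. Body weight monitored throughout.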

[6] = target: Dual specificity tyrosine-phosphorylation-regulated kinase 1B (Homo sapiens) (UniProt Q9Y463); experiment: Inhibition of human DYRK1B assessed as remaining enzyme activity at 1 uM by KINOMEscan assay; method in brief: as §1
Dual specificity tyrosine-phosphorylation-regulated kinase 1B (Homo sapiens), sequence (Q9Y463 whole entry, looked up): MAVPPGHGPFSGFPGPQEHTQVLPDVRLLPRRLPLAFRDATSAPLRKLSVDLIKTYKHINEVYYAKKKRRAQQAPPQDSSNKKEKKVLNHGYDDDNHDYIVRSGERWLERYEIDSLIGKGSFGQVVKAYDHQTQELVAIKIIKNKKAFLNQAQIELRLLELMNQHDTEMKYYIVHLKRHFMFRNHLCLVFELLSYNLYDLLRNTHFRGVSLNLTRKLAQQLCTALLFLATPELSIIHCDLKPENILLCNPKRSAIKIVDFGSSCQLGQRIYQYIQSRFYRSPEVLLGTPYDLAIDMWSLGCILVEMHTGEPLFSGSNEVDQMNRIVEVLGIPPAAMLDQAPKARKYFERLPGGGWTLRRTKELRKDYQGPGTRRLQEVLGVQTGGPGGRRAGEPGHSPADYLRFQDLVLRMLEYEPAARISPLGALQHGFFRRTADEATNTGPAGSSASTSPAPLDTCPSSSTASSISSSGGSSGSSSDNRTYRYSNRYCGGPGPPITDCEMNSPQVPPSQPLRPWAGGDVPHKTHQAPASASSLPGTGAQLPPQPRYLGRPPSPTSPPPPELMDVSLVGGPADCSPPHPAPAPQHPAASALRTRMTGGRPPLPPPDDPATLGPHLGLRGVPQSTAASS

[7] = Cytotoxicity against human KMS-12-BM cells after 72 hrs by cell titer-glo luminescence assay; assay type: functional, cell-based
Mus musculus [8] = experiment: In vivo inhibition of Pim1/2-mediated BAD protein phosphorylation at Ser-112 in human KMS-12-BM cells xenografted in SCID-beige mouse assessed as pBAD level at 50 mg/kg, po administered as single dose measured after 16 hrs by meso scale discovery assay; assay type: functional; set-up: scale not given: the % may be the effect or the level left
Method in brief: (§3)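 KMS-12-BM xenograft mice given a single oral dose of 25, 50 or 100 mg/kg. Tumor Ser-112 pBAD measured at time points through 16 h postdose. EC50 obtained by fitting all individual total plasma concentration–pBAD response data. Unbound value derived from mouse plasma fraction unbound.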

[9] = target: Serine/threonine-protein kinase pim-1 (Homo sapiens, UniProt P11309); experiment: Inhibition of human PIM1 assessed as remaining enzyme activity at 1 uM by KINOMEscan assay
Serine/threonine-protein kinase pim-1, sequence (P11309 whole entry, looked up): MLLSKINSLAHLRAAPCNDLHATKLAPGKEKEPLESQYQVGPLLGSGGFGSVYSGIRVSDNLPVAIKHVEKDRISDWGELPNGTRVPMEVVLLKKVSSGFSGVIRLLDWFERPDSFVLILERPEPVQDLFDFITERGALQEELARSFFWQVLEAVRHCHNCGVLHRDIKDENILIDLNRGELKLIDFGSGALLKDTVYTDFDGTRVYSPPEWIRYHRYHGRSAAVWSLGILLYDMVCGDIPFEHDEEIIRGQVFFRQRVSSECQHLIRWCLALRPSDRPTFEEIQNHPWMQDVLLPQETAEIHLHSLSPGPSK
Method in brief: (§4)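 Profiled at 1 μM compound across a scanMAX KINOMEscan panel of 392 nonmutant kinases. Activity is reported as percent-of-control (POC). Panel-wide S(10) and S(1) selectivity scores are the fraction of kinases with POC below 10% and below 1%.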

[10] = target: Serine/threonine-protein kinase PIM (Homo sapiens, UniProt P11309+Q9P1W9+Q86V86); experiment: Inhibition of Pim1/2 in human KMS-12-BM cells assessed as phosphorylation of full-length BAD protein at Ser-112 incubated for 110 mins by flow cytometric analysis in presence of 20% FBS; assay type: cell-based
Method in brief: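 Cell assay in KMS-12-BM, a multiple myeloma line with relatively high endogenous Pim-1/2. Pim-dependent phosphorylation of full-length endogenous BAD at Ser-112 measured.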

[11] = Equilibrium solubility of compound in PBS by HPLC analysis; assay type: physicochemical
[12] = target: Dual specificity tyrosine-phosphorylation-regulated kinase 1A (Homo sapiens) (UniProt Q13627); experiment: Inhibition of human DYRK1A assessed as remaining enzyme activity at 1 uM by KINOMEscan assay; method in brief: as §1
Mus musculus [13] = experiment: In vivo inhibition of Pim1/2-mediated BAD protein phosphorylation at Ser-112 in human KMS-12-BM cells xenografted in SCID-beige mouse assessed as pBAD level at 50 mg/kg, po administered as single dose measured after 6 hrs by meso scale discovery assay; assay type: functional; set-up: scale not given: the % may be the effect or the level left; method in brief: as §3
Rattus norvegicus = experiment: Clearance in Sprague-Dawley rat at 2 mg/kg, iv relative to hepatic blood flow; assay type: ADME, organism-based, Liver; settings: in vivo; method in brief: as §2
[14] = Drug metabolism in human liver microsomes assessed as compound turnover at 1 uM incubated for 30 mins; assay type: ADME; settings: read-out: Drug metabolism
Mus musculus [15] = experiment: In vivo inhibition of Pim1/2-mediated BAD protein phosphorylation at Ser-112 in human KMS-12-BM cells xenografted in SCID-beige mouse assessed as pBAD level at 25 mg/kg, po administered as single dose measured after 6 hrs by meso scale discovery assay; assay type: functional; set-up: scale not given: the % may be the effect or the level left; method in brief: as §3
[16] = target: Casein kinase II subunit alpha (Homo sapiens) (UniProt P68400); experiment: Inhibition of full-length human CSNK2A1 expressed in mammalian system assessed as remaining enzyme activity at 1 uM by KINOMEscan assay; method in brief: as §1
[17] = target: Dual specificity protein kinase CLK1 (Homo sapiens) (UniProt P49759); experiment: Inhibition of human CLK1 assessed as remaining enzyme activity at 1 uM by KINOMEscan assay; method in brief: as §1
Mus musculus [18] = experiment: In vivo inhibition of Pim1/2-mediated BAD protein phosphorylation at Ser-112 in human KMS-12-BM cells xenografted in SCID-beige mouse measured after 6 to 16 hrs by meso scale discovery assay; assay type: functional, organism-based; method in brief: as §3
[19] = target: Casein kinase I isoform gamma-2 (Homo sapiens) (UniProt P78368); experiment: Inhibition of full-length human CSNK1G2 expressed in bacterial system assessed as remaining enzyme activity at 1 uM by KINOMEscan assay; method in brief: as §1
Casein kinase I isoform gamma-2 (Homo sapiens), sequence (P78368 whole entry, looked up, canonical isoform): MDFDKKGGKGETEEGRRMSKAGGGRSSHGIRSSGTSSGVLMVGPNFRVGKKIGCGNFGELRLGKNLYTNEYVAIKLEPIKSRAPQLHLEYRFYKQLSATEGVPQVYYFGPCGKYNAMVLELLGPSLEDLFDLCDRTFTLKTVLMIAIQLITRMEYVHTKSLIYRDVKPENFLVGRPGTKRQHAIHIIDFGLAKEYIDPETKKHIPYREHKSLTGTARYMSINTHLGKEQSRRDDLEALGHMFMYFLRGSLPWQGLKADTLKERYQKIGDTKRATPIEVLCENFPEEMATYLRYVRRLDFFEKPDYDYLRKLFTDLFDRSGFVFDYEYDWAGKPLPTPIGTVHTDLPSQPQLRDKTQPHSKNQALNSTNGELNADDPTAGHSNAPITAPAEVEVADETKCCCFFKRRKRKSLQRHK

[20] = Clearance in Sprague-Dawley rat at 2 mg/kg, iv; assay type: ADME, organism-based; settings: in vivo; method in brief: as §2
[21] = Apparent permeability in pig LLC-PK1 cells at 5 uM; assay type: ADME, cell-based, Sus scrofa
Mus musculus [22] = experiment: In vivo inhibition of Pim1/2-mediated BAD protein phosphorylation at Ser-112 in human KMS-12-BM cells xenografted in SCID-beige mouse assessed as pBAD level at 100 mg/kg, po administered as single dose measured after 6 hrs by meso scale discovery assay; assay type: functional; set-up: scale not given: the % may be the effect or the level left; method in brief: as §3
[23] = target: Homeodomain-interacting protein kinase 2 (Homo sapiens) (UniProt Q9H2X6); experiment: Inhibition of human HIPK2 assessed as remaining enzyme activity at 1 uM by KINOMEscan assay; method in brief: as §1
Homeodomain-interacting protein kinase 2 (Homo sapiens), sequence (Q9H2X6 whole entry, looked up): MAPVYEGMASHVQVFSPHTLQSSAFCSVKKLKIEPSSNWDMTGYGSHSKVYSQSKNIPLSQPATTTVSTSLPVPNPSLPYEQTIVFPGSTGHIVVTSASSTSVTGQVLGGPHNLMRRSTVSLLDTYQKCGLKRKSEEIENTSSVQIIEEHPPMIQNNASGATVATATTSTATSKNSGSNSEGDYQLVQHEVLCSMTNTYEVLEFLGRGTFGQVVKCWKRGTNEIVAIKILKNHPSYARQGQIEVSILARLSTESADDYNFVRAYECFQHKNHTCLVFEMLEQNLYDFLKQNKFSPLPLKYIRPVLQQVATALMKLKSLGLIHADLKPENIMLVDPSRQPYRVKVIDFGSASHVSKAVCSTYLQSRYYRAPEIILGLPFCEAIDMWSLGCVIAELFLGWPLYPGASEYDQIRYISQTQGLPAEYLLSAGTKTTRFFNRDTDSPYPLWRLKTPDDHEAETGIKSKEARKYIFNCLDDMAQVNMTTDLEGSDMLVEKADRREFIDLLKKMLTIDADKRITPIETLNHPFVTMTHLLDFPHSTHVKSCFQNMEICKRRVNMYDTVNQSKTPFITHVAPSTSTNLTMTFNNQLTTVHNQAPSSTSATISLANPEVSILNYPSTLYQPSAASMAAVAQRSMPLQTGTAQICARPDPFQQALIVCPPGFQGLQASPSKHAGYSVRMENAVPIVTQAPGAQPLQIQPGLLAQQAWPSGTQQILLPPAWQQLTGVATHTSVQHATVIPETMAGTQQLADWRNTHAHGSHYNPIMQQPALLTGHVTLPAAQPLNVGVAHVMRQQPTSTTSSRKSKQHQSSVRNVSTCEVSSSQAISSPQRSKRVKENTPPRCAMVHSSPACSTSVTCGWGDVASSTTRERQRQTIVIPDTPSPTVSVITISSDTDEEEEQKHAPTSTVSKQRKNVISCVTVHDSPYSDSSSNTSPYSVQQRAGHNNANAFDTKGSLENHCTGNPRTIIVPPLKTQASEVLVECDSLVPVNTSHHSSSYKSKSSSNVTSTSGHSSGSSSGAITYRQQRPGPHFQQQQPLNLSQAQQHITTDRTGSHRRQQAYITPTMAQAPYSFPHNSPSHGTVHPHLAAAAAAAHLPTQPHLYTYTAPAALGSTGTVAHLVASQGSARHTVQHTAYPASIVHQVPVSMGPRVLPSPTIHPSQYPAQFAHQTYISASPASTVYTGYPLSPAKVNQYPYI

[24] = target: Mitogen-activated protein kinase 15 (Homo sapiens) (UniProt Q8TD08); experiment: Inhibition of human MAPK15 assessed as remaining enzyme activity at 1 uM by KINOMEscan assay; method in brief: as §1
Mitogen-activated protein kinase 15 (Homo sapiens), sequence (Q8TD08 whole entry): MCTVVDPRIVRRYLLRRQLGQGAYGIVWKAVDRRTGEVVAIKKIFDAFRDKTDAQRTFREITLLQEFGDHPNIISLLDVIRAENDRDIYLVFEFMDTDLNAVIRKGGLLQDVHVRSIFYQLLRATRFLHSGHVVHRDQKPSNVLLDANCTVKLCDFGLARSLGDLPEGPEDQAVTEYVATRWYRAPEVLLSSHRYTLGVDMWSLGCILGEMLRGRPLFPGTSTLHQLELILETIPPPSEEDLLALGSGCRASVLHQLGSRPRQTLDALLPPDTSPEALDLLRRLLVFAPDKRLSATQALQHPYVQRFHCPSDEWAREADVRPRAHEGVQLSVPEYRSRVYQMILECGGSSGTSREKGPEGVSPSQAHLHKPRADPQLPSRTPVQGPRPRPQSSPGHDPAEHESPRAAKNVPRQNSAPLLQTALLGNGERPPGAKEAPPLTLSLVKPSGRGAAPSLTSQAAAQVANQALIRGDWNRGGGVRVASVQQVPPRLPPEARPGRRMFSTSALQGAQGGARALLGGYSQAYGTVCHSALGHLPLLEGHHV

Plasma = experiment: Free plasma concentration in SCID-beige mouse at 5 uM by LC/MS analysis; assay type: ADME, cell-free
[25] = target: Homeodomain-interacting protein kinase 3 (Homo sapiens) (UniProt Q9H422); experiment: Inhibition of human HIPK3 assessed as remaining enzyme activity at 1 uM by KINOMEscan assay; method in brief: as §1
Homeodomain-interacting protein kinase 3 (Homo sapiens), sequence (Q9H422 whole entry, looked up): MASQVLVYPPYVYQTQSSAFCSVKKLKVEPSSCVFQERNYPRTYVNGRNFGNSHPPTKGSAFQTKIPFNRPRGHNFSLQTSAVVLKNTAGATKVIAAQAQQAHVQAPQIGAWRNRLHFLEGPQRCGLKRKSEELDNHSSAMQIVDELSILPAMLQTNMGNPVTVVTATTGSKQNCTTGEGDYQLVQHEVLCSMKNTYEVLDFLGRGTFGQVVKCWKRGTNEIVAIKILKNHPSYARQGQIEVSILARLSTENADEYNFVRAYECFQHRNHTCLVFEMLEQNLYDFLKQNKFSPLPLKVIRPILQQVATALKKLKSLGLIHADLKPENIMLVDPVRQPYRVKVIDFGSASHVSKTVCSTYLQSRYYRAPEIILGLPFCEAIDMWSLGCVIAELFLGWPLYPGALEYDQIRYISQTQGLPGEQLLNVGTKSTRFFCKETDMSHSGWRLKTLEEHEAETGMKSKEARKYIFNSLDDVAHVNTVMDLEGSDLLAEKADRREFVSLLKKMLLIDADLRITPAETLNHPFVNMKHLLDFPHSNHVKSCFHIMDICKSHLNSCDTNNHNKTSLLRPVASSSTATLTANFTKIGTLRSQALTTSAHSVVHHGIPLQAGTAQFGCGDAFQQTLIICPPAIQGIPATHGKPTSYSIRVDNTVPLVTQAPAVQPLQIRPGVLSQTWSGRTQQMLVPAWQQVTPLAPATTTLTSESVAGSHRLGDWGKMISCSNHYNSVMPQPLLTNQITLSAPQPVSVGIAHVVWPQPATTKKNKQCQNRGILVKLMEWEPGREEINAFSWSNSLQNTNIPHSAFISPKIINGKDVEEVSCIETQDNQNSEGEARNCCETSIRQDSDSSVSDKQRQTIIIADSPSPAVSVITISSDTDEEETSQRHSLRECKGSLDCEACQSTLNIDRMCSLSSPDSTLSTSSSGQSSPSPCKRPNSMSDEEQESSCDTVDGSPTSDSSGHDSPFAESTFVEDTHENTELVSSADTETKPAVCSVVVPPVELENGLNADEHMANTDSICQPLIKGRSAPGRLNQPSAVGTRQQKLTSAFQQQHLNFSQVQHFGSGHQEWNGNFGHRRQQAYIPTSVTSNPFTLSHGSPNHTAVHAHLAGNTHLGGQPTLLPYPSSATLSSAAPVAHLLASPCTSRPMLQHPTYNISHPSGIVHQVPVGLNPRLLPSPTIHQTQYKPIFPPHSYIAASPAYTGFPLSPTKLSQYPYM

KMS-12-BM = experiment: Antitumor activity against human KMS-12-BM cells xenografted in orally dosed SCID-beige mouse administered as qd relative to vehicle control; assay type: functional, organism-based
Method in brief: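 Mouse KMS-12-BM xenograft efficacy study running 16 days. Oral dosing once daily at 10, 25, 50 or 100 mg/kg. Tumor volume compared with vehicle-treated controls.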

[26] = target: Serine/threonine-protein kinase pim-3 (Homo sapiens) (UniProt Q86V86); experiment: Inhibition of human PIM3 assessed as remaining enzyme activity at 1 uM by KINOMEscan assay; method in brief: as §4

Cc1nc2cccc3c2nc1N[C@H](C)/C=C\C[C@H]1CNC(=O)c2cc-3[nH]c21
Activity [1]: < 10% | Vd [2]: 1.5 L/kg | bioavailability [3]: 48% | Activity [4]: < 10% | Activity (Mus musculus [5]): Non-toxic | Activity [6]: < 10% | IC50 [7]: 0.151 µM | Activity (Mus musculus [8]): 8% | Activity [9]: < 10% | IC50 [10]: 0.025 µM | solubility thermodynamic [11]: 40 µM (≈ 14.4 µg/mL) | Activity [12]: < 10% | Activity (Mus musculus [13]): 60% | CL (Rattus norvegicus): 14% | metabolised at 0.5 h, 1 µM [14]: 24% | Activity (Mus musculus [15]): 35% | Activity [16]: < 10% | Activity [17]: < 10% | Activity (Mus musculus [18]): Dose-dependent effect | EC50 (Mus musculus [18]): 3.6 µM | Activity [19]: < 10% | clearance [20]: 0.47 L/h/kg | Papp at 5 µM [21]: 290 nm/s | Activity (Mus musculus [22]): 66% | Activity [23]: < 10% | Activity [24]: < 10% | Cp(f) (Plasma): 0.03 µM | Activity [25]: < 10% | TGI (KMS-12-BM): Dose-dependent effect | Activity [26]: < 10%
